ChEMBL document CHEMBL1158114, “Acetylated flavanone glycosides from the rhizomes of Cyclosorus acuminatus” (2006)
Values after ≈ are worked out from the molar mass of the structure shown.

Columns and labels:
Assay type in all cases: functional
[1] = tested on: Staphylococcus aureus; assay: Antibacterial activity against Staphylococcus aureus ATCC 25923
Method in brief: (§1)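 Twofold serial dilution method; reference laboratory ATCC strains used as test organisms: S. aureus 25923, E. coli 25922, S. pneumoniae 49619, H. influenzae 49247.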

[2] = tested on: Escherichia coli; assay: Antibacterial activity against Escherichia coli ATCC 25922; method in brief: as §1
[3] = tested on: Streptococcus pneumoniae; assay: Antibacterial activity against Streptococcus pneumoniae ATCC 49619; method in brief: as §1
[4] = tested on: Haemophilus influenzae; assay: Antibacterial activity against Haemophilus influenzae ATCC 49247; method in brief: as §1

SMILES	MIC [1]	MIC [2]	MIC [3]	MIC [4]
CC(=O)OC[C@H]1O[C@@H](O[C@@H]2[C@@H](O)[C@H](C)O[C@@H](Oc3ccc(O)cc3[C@@H]3CC(=O)c4c(O)cc(O)cc4O3)[C@@H]2OC(C)=O)[C@H](OC(C)=O)[C@@H](O)[C@@H]1O	128 µg/mL (≈ 177 µM)	64 µg/mL (≈ 88.6 µM)	32 µg/mL (≈ 44.3 µM)	32 µg/mL (≈ 44.3 µM)
CC(=O)OC[C@H]1O[C@@H](O[C@@H]2[C@@H](O)[C@H](C)O[C@@H](Oc3ccc(O)cc3[C@@H]3CC(=O)c4c(O)cc(O)cc4O3)[C@@H]2OC(C)=O)[C@H](O)[C@@H](O)[C@@H]1OC(C)=O	128 µg/mL (≈ 177 µM)	64 µg/mL (≈ 88.6 µM)	32 µg/mL (≈ 44.3 µM)	32 µg/mL (≈ 44.3 µM)
CC(=O)OC[C@H]1O[C@@H](O[C@@H]2[C@@H](O)[C@H](C)O[C@@H](Oc3ccc(O)cc3[C@@H]3CC(=O)c4c(O)cc(O)cc4O3)[C@@H]2OC(C)=O)[C@H](O)[C@@H](OC(C)=O)[C@@H]1O	128 µg/mL (≈ 177 µM)	64 µg/mL (≈ 88.6 µM)	32 µg/mL (≈ 44.3 µM)	32 µg/mL (≈ 44.3 µM)
C[C@@H]1O[C@@H](Oc2ccc(O)cc2[C@@H]2CC(=O)c3c(O)cc(O)cc3O2)[C@H](O)[C@H](O[C@@H]2O[C@H](CO)[C@@H](O)[C@H](O)[C@H]2O)[C@H]1O	128 µg/mL (≈ 215 µM)	64 µg/mL (≈ 107 µM)	32 µg/mL (≈ 53.6 µM)	32 µg/mL (≈ 53.6 µM)
CC(=O)OC[C@H]1O[C@@H](O[C@@H]2[C@@H](O)[C@H](C)O[C@@H](Oc3ccc(O)cc3[C@@H]3CC(=O)c4c(O)cc(O)cc4O3)[C@@H]2OC(C)=O)[C@H](O)[C@@H](O)[C@@H]1O	128 µg/mL (≈ 188 µM)	64 µg/mL (≈ 94 µM)	32 µg/mL (≈ 47 µM)	32 µg/mL (≈ 47 µM)
CC(=O)O[C@H]1[C@H](Oc2ccc(O)cc2[C@@H]2CC(=O)c3c(O)cc(O)cc3O2)O[C@@H](C)[C@H](O)[C@H]1O[C@@H]1O[C@H](CO)[C@@H](O)[C@H](O)[C@H]1O	128 µg/mL (≈ 200 µM)	64 µg/mL (≈ 100 µM)	32 µg/mL (≈ 50.1 µM)	32 µg/mL (≈ 50.1 µM)
CC(=O)OC[C@H]1O[C@@H](O[C@@H]2[C@@H](O)[C@H](C)O[C@@H](Oc3ccc(O)cc3[C@@H]3CC(=O)c4c(O)cc(O)cc4O3)[C@@H]2OC(C)=O)[C@H](O)[C@@H](OC(C)=O)[C@@H]1OC(C)=O	128 µg/mL (≈ 167 µM)	64 µg/mL (≈ 83.7 µM)	32 µg/mL (≈ 41.8 µM)	32 µg/mL (≈ 41.8 µM)
CC[C@H]1OC(=O)[C@H](C)[C@@H](O[C@H]2C[C@@](C)(OC)[C@@H](O)[C@H](C)O2)[C@H](C)[C@@H](O[C@@H]2O[C@H](C)C[C@H](N(C)C)[C@H]2O)[C@](C)(O)C[C@@H](C)CN(C)[C@H](C)[C@@H](O)[C@]1(C)O [AZITHROMYCIN]	0.5 µg/mL (≈ 0.668 µM)	0.5 µg/mL (≈ 0.668 µM)	4 µg/mL (≈ 5.34 µM)	8 µg/mL (≈ 10.7 µM)
CC[C@H]1OC(=O)[C@H](C)[C@@H](O[C@H]2C[C@@](C)(OC)[C@@H](O)[C@H](C)O2)[C@H](C)[C@@H](O[C@@H]2O[C@H](C)C[C@H](N(C)C)[C@H]2O)[C@](C)(O)C[C@@H](C)C(=O)[C@H](C)[C@@H](O)[C@]1(C)O [ERYTHROMYCIN]	0.25 µg/mL (≈ 0.341 µM)	0.25 µg/mL (≈ 0.341 µM)	64 µg/mL (≈ 87.2 µM)	64 µg/mL (≈ 87.2 µM)
